The values that follow come from ChEMBL document CHEMBL1949525, “Boranophosphate isoster controls P2Y-receptor subtype selectivity and metabolic stability of dinucleoside polyphosphate analogues” (J Med Chem, 2012).

Active and inactive are the calls of the source. The rule behind the calls is not given here.

One data set has as its system e-NPP1. Nature of the data set: (§1) Stability of the compound assessed as human e-NPP1-mediated hydrolysis at pH 8.5 after 20 mins by HPLC analysis. Format: ADME. The following applies: human, human e-NPP1 enzyme, pH 8.5; read-out: Drug degradation. The method, boiled down: (§2)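 Human NPP1 preparation preincubated 3 min at 37 °C in 1 mM CaCl2, 200 mM NaCl, 10 mM KCl, 100 mM Tris, pH 8.5. Started with 0.2 mM dinucleotide solution (added volume) and stopped after 20 min in ice-cold perchloric acid. Neutralised with KOH, then NMP formation followed by HPLC. Percent substrate hydrolysed is the mean of two experiments run in triplicate.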

Data set [1] can be described thus: as §1. It is filed as ADME. To be noted: buffer, pH 8.5, 20 min; for Drug degradation: 20 min. Summed up: as §2
Data set [2] can be described thus: Chemical stability of the compound at pH mimicking gastric juice acidity. It is filed as physicochemical. The following applies: simulated gi fluid.
The nature of data set [3]: Chemical stability of the compound at physiological conditions. It is filed as physicochemical.
Data set [4] deals with T1, P2Y purinoceptor 2 (Homo sapiens, UniProt P41231). Nature of the data set: Agonist activity at human P2Y purinoceptor 2 expressed in human 1321N1 cells assessed as increase in intracellular calcium concentration by spectrofluorimetry. It is filed as functional, cell-based.
The target of data set [5] is P2Y purinoceptor 1 (Meleagris gallopavo) (UniProt P49652). Nature of the data set: (§3) Agonist activity at turkey P2Y purinoceptor 1 expressed in human 1321N1 cells assessed as increase in intracellular calcium concentration by spectrofluorimetry. It is filed as functional, cell-based.
Data set [6] concerns the target T2, P2Y purinoceptor 4 (Homo sapiens, UniProt P51582). Nature of the data set: Agonist activity at human P2Y purinoceptor 4 expressed in human 1321N1 cells assessed as increase in intracellular calcium concentration by spectrofluorimetry. It is filed as functional, cell-based. To be noted: 1321-n1. Summed up: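 1321N1 astrocytoma cells (no endogenous P2Y receptors) stably expressing hP2Y4, grown in DMEM with 5% FBS, penicillin/streptomycin and 500 μg/mL G-418. Fura-2-loaded cell suspensions; compounds applied at various concentrations, 37 °C, 10 mM Hepes-buffered saline pH 7.4 with 1 mM CaCl2/MgCl2. Peak [Ca2+]i rise by dual-excitation fluorometry gives EC50; UTP reference agonist; three experiments on separate days.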

A further data set concerns the target P2Y purinoceptor 1 (Meleagris gallopavo, UniProt P49652). The data set is described as §3. Format: functional, cell-based. The following applies: read-out: EC50.
The target of a further data set is P2Y purinoceptor 6 (Rattus norvegicus, UniProt Q63371). Nature of the data set: Agonist activity at rat P2Y purinoceptor 6 expressed in human 1321N1 cells assessed as increase in intracellular calcium concentration by spectrofluorimetry. Format: functional, cell-based. The method, boiled down: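 1321N1 astrocytoma cells lacking endogenous P2Y receptors, stably transfected with turkey P2Y1, human P2Y2, human P2Y4 or rat P2Y6, grown in DMEM with 5% FBS, penicillin/streptomycin and 500 µg/mL G-418. Fura-2-loaded cell suspensions were exposed at 37 °C in 10 mM Hepes-buffered saline, pH 7.4, with 1 mM CaCl2 and 1 mM MgCl2. Peak [Ca2+]i rise by dual-excitation spectrofluorometry across concentrations; EC50 from curve fits; three experiments on separate days per subtype.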
(Calcium flux is commonly read through the fluorescence of an indicator in the cells.)

The target of data set [7] is P2Y purinoceptor 6 (Rattus norvegicus) (UniProt Q63371). Nature of the data set: Antagonist activity at rat P2Y purinoceptor 6 expressed in human 1321N1 cells assessed as inhibition of UDP-induced increase in intracellular calcium concentration by spectrofluorimetry. It is filed as functional, cell-based. The method, boiled down:
(§4)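 Fura-2-loaded 1321N1 transfectants (turkey P2Y1, human P2Y2/P2Y4, rat P2Y6) in Hepes-buffered saline, pH 7.4, at 37 °C. Analogues were tested against equimolar reference agonist: 2-MeS-ADP for P2Y1, UTP for P2Y2/4, UDP for P2Y6. Blockade of the [Ca2+]i rise was followed by dual-excitation spectrofluorometry.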

The target in data set [8] is P2Y purinoceptor 1 (Meleagris gallopavo) (UniProt P49652). Nature of the data set: Antagonist activity at turkey P2Y purinoceptor 1 expressed in human 1321N1 cells assessed as inhibition of 2-Sme-ADP-induced increase in intracellular calcium concentration by spectrofluorimetry. Format: functional, cell-based. The method, boiled down: as §4
For data set [9], the target named is T1, P2Y purinoceptor 2. Nature of the data set: Antagonist activity at human P2Y purinoceptor 2 expressed in human 1321N1 cells assessed as inhibition of UTP-induced increase in intracellular calcium concentration by spectrofluorimetry. It is filed as functional, cell-based. The method, boiled down:
as §4

The target in data set [10] is T2, P2Y purinoceptor 4. Nature of the data set: Antagonist activity at human P2Y purinoceptor 4 expressed in human 1321N1 cells assessed as inhibition of UTP-induced increase in intracellular calcium concentration by spectrofluorimetry. It is filed as functional, cell-based. The method, boiled down:
as §4

Data set [11] concerns the target P2Y purinoceptor 1 (Meleagris gallopavo) (UniProt P49652). Nature of the data set: Agonist activity at turkey P2Y purinoceptor 1 expressed in human 1321N1 cells assessed as increase in intracellular calcium concentration at 100 uM by spectrofluorimetry. Format: functional, cell-based.

T2 sequence (P51582 whole entry): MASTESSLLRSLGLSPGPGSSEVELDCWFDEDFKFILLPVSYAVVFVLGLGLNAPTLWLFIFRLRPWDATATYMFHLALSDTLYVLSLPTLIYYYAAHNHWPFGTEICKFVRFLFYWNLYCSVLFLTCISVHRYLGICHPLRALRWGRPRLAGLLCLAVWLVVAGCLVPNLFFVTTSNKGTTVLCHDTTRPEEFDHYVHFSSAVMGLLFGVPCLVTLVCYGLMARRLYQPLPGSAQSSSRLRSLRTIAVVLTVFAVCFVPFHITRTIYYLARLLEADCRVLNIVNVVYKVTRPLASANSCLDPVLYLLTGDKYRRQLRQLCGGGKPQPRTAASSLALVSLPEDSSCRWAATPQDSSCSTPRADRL
P2Y purinoceptor 6 (Rattus norvegicus), sequence (Q63371 whole entry): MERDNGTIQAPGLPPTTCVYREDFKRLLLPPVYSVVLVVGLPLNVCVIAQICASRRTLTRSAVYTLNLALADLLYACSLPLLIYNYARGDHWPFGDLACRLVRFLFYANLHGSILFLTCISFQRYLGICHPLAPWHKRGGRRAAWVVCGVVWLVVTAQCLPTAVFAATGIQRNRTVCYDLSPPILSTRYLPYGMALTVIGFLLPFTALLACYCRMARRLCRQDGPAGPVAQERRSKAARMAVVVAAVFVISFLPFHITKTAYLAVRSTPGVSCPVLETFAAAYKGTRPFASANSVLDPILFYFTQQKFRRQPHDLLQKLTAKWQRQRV
P2Y purinoceptor 6, sequence (Q63371 whole entry): as above
T1 sequence (P41231 whole entry): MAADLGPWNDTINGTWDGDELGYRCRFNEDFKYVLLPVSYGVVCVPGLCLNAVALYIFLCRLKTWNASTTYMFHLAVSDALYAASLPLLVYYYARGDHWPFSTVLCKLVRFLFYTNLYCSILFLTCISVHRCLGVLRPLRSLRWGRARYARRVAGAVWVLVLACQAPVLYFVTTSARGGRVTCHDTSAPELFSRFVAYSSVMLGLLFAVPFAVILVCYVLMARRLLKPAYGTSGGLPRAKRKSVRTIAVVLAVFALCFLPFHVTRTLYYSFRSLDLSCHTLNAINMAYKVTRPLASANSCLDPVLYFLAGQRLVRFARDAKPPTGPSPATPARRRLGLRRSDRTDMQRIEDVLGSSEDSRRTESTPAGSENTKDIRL
P2Y purinoceptor 1, sequence (P49652 whole entry): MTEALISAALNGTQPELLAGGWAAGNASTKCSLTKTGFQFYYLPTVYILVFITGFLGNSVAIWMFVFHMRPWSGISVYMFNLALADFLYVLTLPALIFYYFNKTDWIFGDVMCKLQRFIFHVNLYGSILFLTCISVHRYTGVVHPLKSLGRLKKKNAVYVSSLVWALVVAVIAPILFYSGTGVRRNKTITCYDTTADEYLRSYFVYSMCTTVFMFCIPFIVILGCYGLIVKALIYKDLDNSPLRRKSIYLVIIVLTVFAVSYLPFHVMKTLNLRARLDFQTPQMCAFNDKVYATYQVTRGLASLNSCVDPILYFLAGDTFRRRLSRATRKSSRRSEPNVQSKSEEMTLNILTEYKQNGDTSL
P2Y purinoceptor 1 (Meleagris gallopavo), sequence (P49652 whole entry): as above

Consider `Nc1ncnc2c1ncn2[C@@H]1O[C@H](COP(=O)(O)OP(=O)(O)OP(=O)(O)OP(=O)(O)OC[C@H]2O[C@@H](n3ccc(=O)[nH]c3=O)[C@H](O)[C@@H]2O)[C@@H](O)[C@H]1O`, for which the metabolised at 20 min in the data set on e-NPP1 amounted to 18%.
With `BP(=O)(OP(=O)(O)OC[C@H]1O[C@@H](n2ccc(=O)[nH]c2=O)[C@H](O)[C@@H]1O)OP(=O)(O)OC[C@H]1O[C@@H](n2ccc(=O)[nH]c2=O)[C@H](O)[C@@H]1O.CCCCN(CCCC)CCCC.CCCCN(CCCC)CCCC.CCCCN(CCCC)CCCC`, the Stability result in data set [1], in [2] and in data set [3] was “Stable” each time. For the same compound, the result (at P2Y purinoceptor 2 [4]; in data set [5]) was inactive.
On to `O=c1ccn([C@@H]2O[C@H](COP(=O)(O)OP(=O)(O)OP(=O)(O)OC[C@H]3O[C@@H](n4ccc(=O)[nH]c4=O)[C@H](O)[C@@H]3O)[C@@H](O)[C@H]2O)c(=O)[nH]1`, for which the metabolised at 20 min in the data set on e-NPP1 was determined as 21%.
Same read-out and setting: next, `Nc1ncnc2c1ncn2[C@@H]1O[C@H](COP(=O)(O)OP(=O)(O)OP(=O)(O)OC[C@H]2O[C@@H](n3cnc4c(N)ncnc43)[C@H](O)[C@@H]2O)[C@@H](O)[C@H]1O`: 22%.
As to `BP(=O)(OP(=O)(O)OC[C@H]1O[C@@H](n2cnc3c(N)ncnc32)[C@H](O)[C@@H]1O)OP(=O)(O)OP(=O)(O)OC[C@H]1O[C@@H](n2cnc3c(N)ncnc32)[C@H](O)[C@@H]1O.CCCCN(CCCC)CCCC.CCCCN(CCCC)CCCC.CCCCN(CCCC)CCCC.CCCCN(CCCC)CCCC` (stereo in doubt; 6A), the metabolised at 20 min with e-NPP1 is 1.6%. For the same compound, the EC50 (commonly the concentration needed to bring the measured effect to its halfway point) at P2Y purinoceptor 4 [6] is “Not Active”; on P2Y purinoceptor 2 [4] (1321-n1) it was “Not Active”; on P2Y purinoceptor 1 it was 3000 nM.
`BP(=O)(OP(=O)(O)OC[C@H]1O[C@@H](n2ccc(=O)[nH]c2=O)[C@H](O)[C@@H]1O)OP(=O)(O)OP(=O)(O)OC[C@H]1O[C@@H](n2ccc(=O)[nH]c2=O)[C@H](O)[C@@H]1O.CCCCN(CCCC)CCCC.CCCCN(CCCC)CCCC.CCCCN(CCCC)CCCC.CCCCN(CCCC)CCCC` (stereo in doubt; 7A): the metabolised at 20 min with e-NPP1 came out at 3%. For the same compound, the half-maximal effective concentration (EC50) entry at P2Y purinoceptor 4 [6] was “Not Active”; at P2Y purinoceptor 6 (read-out: EC50), 1930 nM.
As for `BP(=O)(OP(=O)(O)OC[C@H]1O[C@@H](n2ccc(=O)[nH]c2=O)[C@H](O)[C@@H]1O)OP(=O)(O)OP(=O)(O)OC[C@H]1O[C@@H](n2ccc(=O)[nH]c2=O)[C@H](O)[C@@H]1O.CCCCN(CCCC)CCCC.CCCCN(CCCC)CCCC.CCCCN(CCCC)CCCC.CCCCN(CCCC)CCCC` (stereo in doubt; 7B), the outcome (in data set [7]; in data set [8]; at P2Y purinoceptor 2 [9]; on P2Y purinoceptor 4 [10]) was inactive. In data set [11], the outcome was Active.
For the compound `BP(=O)(OP(=O)(O)OC[C@H]1O[C@@H](n2cnc3c(N)ncnc32)[C@H](O)[C@@H]1O)OP(=O)(O)OP(=O)(O)OC[C@H]1O[C@@H](n2ccc(=O)[nH]c2=O)[C@H](O)[C@@H]1O.CCCCN(CCCC)CCCC.CCCCN(CCCC)CCCC.CCCCN(CCCC)CCCC.CCCCN(CCCC)CCCC` (stereo in doubt; 8A) [listing 1 of 2 here], in the data set on e-NPP1, the metabolised at 20 min was determined as 1.5%. The EC50 result at P2Y purinoceptor 4 [6] is “Not Active”; on P2Y purinoceptor 2 [4] (1321-n1) it was “Not Active”; on P2Y purinoceptor 6 (read-out: EC50) it was 1290 nM.
For `BP(=O)(OP(=O)(O)OC[C@H]1O[C@@H](n2cnc3c(N)ncnc32)[C@H](O)[C@@H]1O)OP(=O)(O)OP(=O)(O)OC[C@H]1O[C@@H](n2ccc(=O)[nH]c2=O)[C@H](O)[C@@H]1O.CCCCN(CCCC)CCCC.CCCCN(CCCC)CCCC.CCCCN(CCCC)CCCC.CCCCN(CCCC)CCCC` (stereo in doubt; 8A) [listing 2 of 2 here], the outcome (in data set [7]; in [8]; at P2Y purinoceptor 2 [9]; at P2Y purinoceptor 4 [10]) was inactive. In [11], the result was Active.
Turning to `BP(=O)(OP(=O)(O)OC[C@H]1O[C@@H](n2ccc(=O)[nH]c2=O)[C@H](O)[C@@H]1O)OP(=O)(O)OP(=O)(O)OC[C@H]1O[C@@H](n2cnc3c(N)ncnc32)[C@H](O)[C@@H]1O.CCCCN(CCCC)CCCC.CCCCN(CCCC)CCCC.CCCCN(CCCC)CCCC.CCCCN(CCCC)CCCC` (stereo in doubt; 9A), in the data set with e-NPP1, the metabolised at 20 min is 3%. Besides, the EC50 entry on P2Y purinoceptor 4 [6] was “Not Active”; on P2Y purinoceptor 6 (read-out: EC50) it was 20900 nM; on P2Y purinoceptor 1, 500 nM.
For `BP(=O)(OC[C@H]1O[C@@H](n2cnc3c(N)ncnc32)[C@H](O)[C@@H]1O)OP(=O)(O)OP(=O)(O)OC[C@H]1O[C@@H](n2cnc3c(N)ncnc32)[C@H](O)[C@@H]1O.CCCCN(CCCC)CCCC.CCCCN(CCCC)CCCC.CCCCN(CCCC)CCCC` (stereo in doubt; 10A), in [1], the Drug degradation is given as 0%. Also, the concentration for a half-maximal effect (EC50) result on P2Y purinoceptor 4 [6] was “Not Active”; at P2Y purinoceptor 2 [4] (1321-n1), “Not Active”; on P2Y purinoceptor 6 (1321-n1), “Not Active”; at P2Y purinoceptor 1, 760 nM.
Take `BP(=O)(OC[C@H]1O[C@@H](n2ccc(=O)[nH]c2=O)[C@H](O)[C@@H]1O)OP(=O)(O)OP(=O)(O)OC[C@H]1O[C@@H](n2ccc(=O)[nH]c2=O)[C@H](O)[C@@H]1O.CCCCN(CCCC)CCCC.CCCCN(CCCC)CCCC.CCCCN(CCCC)CCCC` (stereo in doubt; 11A): in [1], the Drug degradation is listed as 0%. The concentration for a half-maximal effect (EC50) entry is “Not Active” at P2Y purinoceptor 4 [6], “Not Active” on P2Y purinoceptor 2 [4] (1321-n1), 720 nM on P2Y purinoceptor 6 (read-out: EC50) and 4400 nM on P2Y purinoceptor 1.
For the compound `BP(=O)(OC[C@H]1O[C@@H](n2ccc(=O)[nH]c2=O)[C@H](O)[C@@H]1O)OP(=O)(O)OP(=O)(O)OC[C@H]1O[C@@H](n2ccc(=O)[nH]c2=O)[C@H](O)[C@@H]1O.CCCCN(CCCC)CCCC.CCCCN(CCCC)CCCC.CCCCN(CCCC)CCCC` (stereo in doubt; 11B), the result (in [7]; in data set [8]; at P2Y purinoceptor 2 [9]; on P2Y purinoceptor 4 [10]) was inactive. Also, the result in data set [11] was Active.
For the compound `BP(=O)(OC[C@H]1O[C@@H](n2cnc3c(N)ncnc32)[C@H](O)[C@@H]1O)OP(=O)(O)OP(=O)(O)OP(=O)(O)OC[C@H]1O[C@@H](n2cnc3c(N)ncnc32)[C@H](O)[C@@H]1O.CCCCN(CCCC)CCCC.CCCCN(CCCC)CCCC.CCCCN(CCCC)CCCC.CCCCN(CCCC)CCCC` (stereo in doubt; 12A), the Drug degradation in data set [1] turned out to be 2.5%. Also, the 50% effective concentration (EC50) entry at P2Y purinoceptor 4 [6] was “Not Active”; on P2Y purinoceptor 2 [4] (read-out: EC50), 25900 nM; at P2Y purinoceptor 6 (1321-n1) it was “Not Active”; at P2Y purinoceptor 1, 1480 nM.
In the case of `BP(=O)(OC[C@H]1O[C@@H](n2ccc(=O)[nH]c2=O)[C@H](O)[C@@H]1O)OP(=O)(O)OP(=O)(O)OP(=O)(O)OC[C@H]1O[C@@H](n2ccc(=O)[nH]c2=O)[C@H](O)[C@@H]1O.CCCCN(CCCC)CCCC.CCCCN(CCCC)CCCC.CCCCN(CCCC)CCCC.CCCCN(CCCC)CCCC` (stereo in doubt; 13B), the result (in data set [7]; in data set [8]; on P2Y purinoceptor 2 [9]; at P2Y purinoceptor 4 [10]) was inactive. The result in data set [11] was Active.
As for `Nc1ncnc2c1ncn2[C@@H]1O[C@H](COP(=O)(O)OP(=O)(O)OP(=O)(O)OP(=O)(O)OC[C@H]2O[C@@H](n3cnc4c(N)ncnc43)[C@H](O)[C@@H]2O)[C@@H](O)[C@H]1O` [DIADENOSINE TETRAPHOSPHATE], the metabolised at 20 min with e-NPP1 amounted to 17%.
